Screens as filed in PubChem.
An excerpt weighted towards active compounds, which were near 5.4% of everything screened.
PostGolgi yeast: growth inhibition of a yeast mutant, post-Golgi transport screen; post-Golgi transport phenotypic cell assay; inhibition, % at 10 µM; 98,000 compounds, 0.9% hits; AID 739;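 note: yeast cells grown in 1536-well plates; yeast grown about 18 h at 30C before absorbance read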
HePTP inh: human HePTP phosphatase inhibition. 110,000 compounds, 0.64% hits. inhibition, % at 20 µM. recombinant HePTP phosphatase activity, OD absorbance. P35236; in the data active = inhibition above about 50%
tolC growth inh: blocks growth of E. coli BW25113 tolC mutant. AID 573. OD615. growth inhibition, % at 10 µM (by protocol). 65,000 compounds, 2.2% hits;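 active = growth inhibition at or above a cutoff equal to the mean over every tested compound plus 3 SD, cut at about 60% in these data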;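 note: growth measured after 20 h incubation at 37 °C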
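Test system: tolC-deleted E. coli BW25113 | Medium: LB with kanamycin 50 µg/mL | Compound dosing: Single concentration, 10 µM final per compound | Schedule: 37 °C, 20 h exposure | Measured by: OD at 615 nm | Evaluation: Percent growth inhibition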
PLAP act: human PLAP activation; AID 696; purified PLAP enzyme, luminescent substrate read-out; hits give high values; 96,000 compounds, 1.2% hits; P05187; activation fold at 20 µM; in the data active = activation fold above about 2
Target sequence (P05187 whole entry, looked up): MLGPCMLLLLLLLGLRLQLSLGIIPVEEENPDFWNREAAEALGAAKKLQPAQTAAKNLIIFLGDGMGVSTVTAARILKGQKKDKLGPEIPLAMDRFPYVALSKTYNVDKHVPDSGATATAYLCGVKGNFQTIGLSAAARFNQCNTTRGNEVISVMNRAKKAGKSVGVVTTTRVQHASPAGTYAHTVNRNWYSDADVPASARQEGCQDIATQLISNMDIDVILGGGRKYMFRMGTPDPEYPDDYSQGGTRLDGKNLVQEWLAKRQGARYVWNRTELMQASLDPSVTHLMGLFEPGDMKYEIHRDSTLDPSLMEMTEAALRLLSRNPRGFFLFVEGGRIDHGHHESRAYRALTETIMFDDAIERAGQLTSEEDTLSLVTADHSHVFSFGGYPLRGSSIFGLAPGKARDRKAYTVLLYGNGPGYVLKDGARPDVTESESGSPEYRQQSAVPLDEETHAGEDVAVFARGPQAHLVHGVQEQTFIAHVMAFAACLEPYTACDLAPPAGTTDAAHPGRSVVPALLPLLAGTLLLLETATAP
PostGolgi ctrl: inhibits growth of the yeast control strain | inhibition, % at 10 µM | efflux-deficient yeast background strain, growth absorbance A615, 16 h | 98,000 compounds, 5% hits
E coli WT exp: blocks growth of wild type E. coli BW25113 | OD600 absorbance | growth inhibition, % at 100 µM | 98,000 compounds, 0.15% hits | AID 710;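 active = growth inhibition above about 50% at one test dose, limit read from the data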;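 note: growth measured after 20 h incubation at 37 °C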
Hits are given with their value; n = inactive; x = not tested or not shown. Cut-off read from the data, not from the text of the source, unless noted: active = inhibition above about 30%; inactive = the rest.

SMILES | PostGolgi yeast | HePTP inh | tolC growth inh | PLAP act | PostGolgi ctrl | E coli WT exp
CC(=O)N=c1sc2ccccc2n1C | n | n | n | n | n | n
Cc1noc(NS(=O)(=O)c2ccc(N/C=C\C(=O)c3ccc4c(c3)OCO4)cc2)c1C | n | x | x | n | 38.0 | n
CCCOc1ccc2oc(=O)c3c(c2c1)CCCN3C(=O)CN1CCN(C(=O)c2ccco2)CC1 | n | n | n | x | n | n
CC(=O)NC1=NC(=O)/C(=C\c2ccc(-c3ccccc3C(=O)O)o2)S1 | x | 51 | x | x | x | x
O=C(CN(C(=O)c1ccco1)c1cccc(F)c1)NCc1ccc(F)cc1 | n | n | n | n | n | n
O=S(=O)(c1ccccc1)N1CCN(Cc2ccccc2C(F)(F)F)CC1 | n | n | 64 | n | n | n
O=C(NC1c2ccccc2-c2ccccc21)N1CCCCC1 | n | n | n | n | n | n
Oc1cccc(C=NC2CCCCC2)c1 | x | 64 | x | x | x | x
O=C(Nc1ccc(Cl)cc1)c1cc2ccccc2cc1O | x | n | x | x | x | x
COC(=O)c1cccc(-n2c(C)ccc2-c2ccccc2)c1 | x | n | x | x | x | x
O=C(NCCN1CCOCC1)c1cc(-c2ccc(F)cc2)on1 | n | n | n | n | n | n
CCN(Cc1ccccc1)C(=O)c1cc2c(=O)oc3ccc(C)cc3c2s1 | n | x | x | n | 47 | n
O=C(NCCN1CCN(c2cccc(Cl)c2)CC1)c1cccn2c(=O)c3ccccc3nc12 | x | n | n | x | x | x
Cc1cc(NCCN2CCOCC2)n2nc(C)c(-c3ccc(Cl)cc3)c2n1 | 47 | n | n | n | 34 | n
COc1ccc(S(=O)(=O)NCCSc2ccc(C)cc2)cc1OC | n | n | n | n | n | n
Cc1ccc(NC(=O)c2sc3ccccc3c2Cl)nc1 | n | n | x | n | 31.2 | n
CC(=O)Nc1ccc(OCC(O)Cn2c3ccccc3c3ccccc32)cc1 (stereo not drawn) | x | n | x | x | x | x
CCc1[nH]nc2c1C1(CCN(C(=O)c3ccccc3)CC1)C(C#N)=C(N)O2 | n | n | n | n | n | n
COc1ccc(C(=O)NC(=O)Nc2ncccc2C)cc1 | n | x | x | n | n | n
CN(Cc1ccccc1)C(NC(=O)c1ccccc1)C(Cl)(Cl)Cl (stereo not drawn) | n | x | x | n | 35 | n
O=c1oc2cc(Cl)ccc2n1CSc1nc2ccccc2s1 | n | x | x | n | 32 | n
Cn1c(=O)cc(NCc2ccccc2)[nH]c1=O | 40 | n | n | n | n | n
CCN(C(=O)CSc1nnc(Cn2nnc3ccccc32)o1)c1nc(-c2ccccc2)cs1 | n | n | n | n | 35 | n
O=C(Nc1nccs1)C1C2CC3OC(=O)C1C3C2 (stereo not drawn) | n | n | n | n | n | n
O=S(=O)(Cc1ccc(Cl)cc1)c1ccccc1-c1nnc(-c2ccccc2)o1 | n | x | x | n | n | n
SMILES | PostGolgi yeast | HePTP inh | tolC growth inh | PLAP act | PostGolgi ctrl | E coli WT exp
Cc1ccc(NC(=O)c2ccc3ccccc3n2)nc1 | n | n | n | n | 34.0 | n
CC(C)C1Cc2c(sc3c2c(=O)n(Cc2ccccc2)c2nncn32)CO1 (stereo not drawn) | n | n | n | n | 43 | n
Cc1[nH]c2ccccc2c1Cc1nnc(SCc2ccccc2)o1 | n | x | x | n | 35 | n
CCc1ccc(S(=O)(=O)NCc2cn3c(C)csc3n2)s1 | n | n | n | n | n | n
Cc1ccc(SCCC(=O)N(C)C)cc1 | n | n | n | n | n | n
COc1cc(/C=C2/C(=O)NN(c3ccc(Cl)cc3)C2=O)ccc1O | x | n | x | x | x | x
Cc1nnc(NC(=O)CSc2nc3c(c(=O)n2CCc2ccccc2)SC(C)C3)s1 (stereo not drawn) | n | n | n | n | n | n
O=[N+]([O-])c1ccc(N/N=C/c2c[nH]c3ccccc23)cc1 | 99 | x | x | n | 91 | n
FCCCOc1ccc(/C=N/OCc2c(Cl)cccc2Cl)cc1 | n | x | x | n | n | n
Cc1ccnc(NS(=O)(=O)c2ccc(NC(=O)C34CC5CC(C)(CC(C)(C5)C3)C4)cc2)n1 | n | x | x | n | n | n
Cc1cccc(S(=O)(=O)Nc2cccc(-c3cn4ccsc4n3)c2)c1 | n | n | n | n | 46 | n
Cn1c(N/N=C/c2cccs2)cc(=O)n(C)c1=O | n | x | x | n | 35 | n
CC1=NN(c2ccccc2)C(=O)/C1=C\c1ccccc1Cl | x | n | x | x | x | x
COc1ccc(S(=O)(=O)Nc2cc3c(C(C)=O)c(C)oc3c3ccccc23)cc1 | n | n | x | 2 | 65 | n
COC(=O)c1ccc(C(=O)OC)c(NC(=O)CSc2cccc[n+]2[O-])c1 | n | x | x | n | n | 50
N#C/C(=C/c1ccc(Sc2nc3ccccc3[nH]2)o1)c1ccccc1F | 41 | x | x | n | n | n
O=C(Nc1ccccc1)c1ccc(NC2CCCCC2)c(S(=O)(=O)N2CCOCC2)c1 | n | x | x | 2.1 | n | n
CCCCn1c(NC(=O)c2ccccc2Cl)c(C#N)c2nc3ccccc3nc21 | 33 | n | 99 | n | n | n
Cc1cc(Cl)cc(Cl)c1OCCOc1cccc2cccnc12 | n | x | x | n | 32 | n
Cc1ccc(-c2cc(C(F)(F)F)n3ncc(C(=O)NCC4CCCO4)c3n2)cc1 (stereo not drawn) | x | n | x | x | x | x
Cc1cc(NC(c2cccnc2)c2ccc3cccnc3c2O)no1 (stereo not drawn) | n | n | n | 2.4 | n | n
O=C(NCc1ccco1)c1ccccc1NS(=O)(=O)c1ccc(Cl)s1 | n | x | x | 2.1 | n | n
COC(=O)c1ccc(C(=O)OC)c(NC(=O)COc2ccccc2OC)c1 | n | n | n | n | n | n
CCN1CCc2c(C#N)c(N3CCCCC3)nc(NCc3ccccc3)c2C1 | n | n | n | n | n | n
CCN(CCCNC(=O)CNC(=O)Cn1cnc2ccccc2c1=O)c1cccc(C)c1 | n | n | n | n | n | n
SMILES | PostGolgi yeast | HePTP inh | tolC growth inh | PLAP act | PostGolgi ctrl | E coli WT exp
CN(C)CCCNC(=O)c1cc2c3ccccc3n(C)c2s1 | n | x | x | n | n | n
CC(=O)Nc1cccc(N2C(=O)CC(N3CCC(C(=O)N4CCCCC4)CC3)C2=O)c1 (stereo not drawn) | n | n | n | n | n | n
CC(C)NC(=O)c1c(NC(=O)c2cccs2)sc2c1CCCC2 | x | n | x | x | x | x
Cc1cc2c(cc1C)CSC(c1ccc3ccccc3c1O)SC2 | n | x | x | n | n | n
CNc1ccc([N+](=O)[O-])cc1-n1cnc(-c2ccc([N+](=O)[O-])cc2)c1 | x | n | x | x | x | x
O=C(C1CCCO1)N1CCN(S(=O)(=O)c2ccccc2)CC1 (stereo not drawn) | n | n | n | n | 36 | n
CCCc1ccc(-c2c(C)sc(N)c2C#N)cc1 | n | x | x | n | 43 | n
Cc1c([N+](=O)[O-])c(C(=O)N2CCCC2)nn1C | n | x | x | n | 42 | n
CCNC(=S)N1CCC(c2nc3ccccc3s2)CC1 | n | x | x | n | 44 | n
O=C(COc1cccc(OC(F)F)c1)Nc1ccc(SC(F)F)cc1 | n | n | 70.0 | n | 30.8 | n
CCOc1ccccc1NC(=O)CN(c1ccc(C)cc1)S(C)(=O)=O | x | n | x | x | x | x
